In ChEMBL document CHEMBL3351639, “Fluorinated analogues of marsanidine, a highly α2-AR/imidazoline I1 binding site-selective hypotensive agent. Synthesis and biological activities” (Eur J Med Chem, 2014):

Tests used:
Format in all cases: cell-based
[1] = target: T1, Alpha-2B adrenergic receptor (Homo sapiens, UniProt P18089); assay: Displacement of [3H]RS-79948-197 from human alpha2B adrenoceptor expressed in CHO-K1 cells after 45 mins by liquid scintillation counting
T1 sequence (P18089 whole entry): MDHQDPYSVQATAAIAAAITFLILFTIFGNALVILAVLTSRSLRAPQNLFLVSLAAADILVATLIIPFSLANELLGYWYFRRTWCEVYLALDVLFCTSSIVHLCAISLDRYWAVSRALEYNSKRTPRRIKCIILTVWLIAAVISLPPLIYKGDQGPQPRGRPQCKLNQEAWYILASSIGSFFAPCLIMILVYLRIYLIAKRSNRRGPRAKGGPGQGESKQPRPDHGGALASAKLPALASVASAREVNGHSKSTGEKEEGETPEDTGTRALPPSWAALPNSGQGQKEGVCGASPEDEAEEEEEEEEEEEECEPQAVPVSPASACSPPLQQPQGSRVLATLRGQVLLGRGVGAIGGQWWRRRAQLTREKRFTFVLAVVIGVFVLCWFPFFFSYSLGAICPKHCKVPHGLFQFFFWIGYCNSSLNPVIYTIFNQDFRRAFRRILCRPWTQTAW
Procedure, shortened: (§1)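 Membranes from CHO-K1 cells stably expressing each human α2-AR subtype (6–10 µg protein). Used 0.2 nM [3H]RS-79948-197 and 8 serial dilutions of competitor in 50 mM potassium phosphate, pH 7.4. Non-specific binding defined with 100 µM oxymetazoline. Filtration, then scintillation counting. Run in duplicate, at least 3 repeats. One-site nonlinear fit; IC50 converted to Ki by Cheng-Prusoff.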

[2] = target: T2, Alpha-2A adrenergic receptor (Homo sapiens, UniProt P08913); assay: Displacement of [3H]RS-79948-197 from human alpha2A adrenoceptor expressed in CHO-K1 cells after 45 mins by liquid scintillation counting; procedure, shortened: as §1
T2 sequence (P08913 whole entry): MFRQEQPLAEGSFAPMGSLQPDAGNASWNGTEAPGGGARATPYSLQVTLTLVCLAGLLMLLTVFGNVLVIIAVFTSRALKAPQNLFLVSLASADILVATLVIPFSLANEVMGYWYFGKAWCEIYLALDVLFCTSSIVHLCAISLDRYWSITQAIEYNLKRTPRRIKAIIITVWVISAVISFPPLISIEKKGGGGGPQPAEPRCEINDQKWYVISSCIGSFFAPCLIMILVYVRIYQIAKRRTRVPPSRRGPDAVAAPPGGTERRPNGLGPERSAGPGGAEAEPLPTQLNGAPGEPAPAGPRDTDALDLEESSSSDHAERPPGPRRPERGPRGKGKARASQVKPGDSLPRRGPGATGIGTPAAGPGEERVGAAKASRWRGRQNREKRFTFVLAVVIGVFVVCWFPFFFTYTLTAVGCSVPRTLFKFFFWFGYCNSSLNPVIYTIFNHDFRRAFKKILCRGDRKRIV

[3] = target: T3, Alpha-2C adrenergic receptor (Homo sapiens, UniProt P18825); assay: Displacement of [3H]RS-79948-197 from human alpha2C adrenoceptor expressed in CHO-K1 cells after 45 mins by liquid scintillation counting; procedure, shortened: as §1
T3 sequence (P18825 whole entry): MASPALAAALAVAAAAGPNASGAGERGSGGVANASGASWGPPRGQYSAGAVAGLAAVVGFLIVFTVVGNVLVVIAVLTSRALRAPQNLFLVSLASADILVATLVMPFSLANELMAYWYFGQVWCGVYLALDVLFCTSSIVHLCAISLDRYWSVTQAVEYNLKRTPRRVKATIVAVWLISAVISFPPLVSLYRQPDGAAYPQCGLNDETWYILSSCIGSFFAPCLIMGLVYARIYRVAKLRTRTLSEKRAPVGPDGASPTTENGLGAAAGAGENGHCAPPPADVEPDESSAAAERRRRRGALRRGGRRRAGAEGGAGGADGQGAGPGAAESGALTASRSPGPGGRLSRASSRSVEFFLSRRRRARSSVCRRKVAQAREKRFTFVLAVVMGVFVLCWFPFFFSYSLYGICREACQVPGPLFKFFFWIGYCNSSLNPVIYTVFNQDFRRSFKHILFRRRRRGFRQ

Row | SMILES | Ki [1] | Ki [2] | Ki [3]
1 | Fc1cccc2cnn(N=C3NCCN3)c12 | 158 nM | 65 nM | 1200 nM
2 | Fc1ccc2cnn(N=C3NCCN3)c2c1 | 72 nM | 33 nM | 600 nM
